Measurements published in ChEMBL document CHEMBL4725226, “Discovery of a new potent inhibitor of mushroom tyrosinase (Agaricus bisporus) containing 4-(4-hydroxyphenyl)piperazin-1-yl moiety” (Bioorg Med Chem, 2020).
The source made the active and inactive calls. No cut-off for these calls is given here.

Key:
[1] = Antioxidant activity assessed as ABTS radical scavenging activity incubated in dark for 1 min; assay type: functional
In short: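 ABTS radical cation generated from 7 mM ABTS plus 2.45 mM potassium persulfate (final), held dark at room temperature 24 h, then diluted to A734 0.700 ± 0.02. Sample added, kept dark at room temperature 1 min; drop in A734 read against a Trolox standard curve.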

Mushroom tyrosinase = Mushroom tyrosinase (Agaricus bisporus, UniProt O42713+Q00024+C7FF04+C7FF05); experiment: Inhibition of diphenolase activity of mushroom tyrosinase using L-Dopa as substrate preincubated with substrate for 10 mins followed by enzyme addition and measured after 5 mins
In short: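 Diphenolase assay: sample (5–300 µM) with 1.25 mM L-DOPA in 0.05 M sodium acetate pH 6.8, preincubated 10 min at 25 °C; mushroom tyrosinase (333 U/mL stock) added last. Linear A475 rise followed up to 5 min; % inhibition, IC50 interpolated from dose-response curves; three replicates. Kojic acid standard at 8–35 µM.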

[2] = molecular target: T1, Mushroom tyrosinase (Agaricus bisporus) (UniProt O42713+Q00024+C7FF04+C7FF05); experiment: Potency index, ratio of kojic acid IC50 to test compound IC50 for diphenolase activity of mushroom tyrosinase using L-Dopa as substrate preincubated with substrate for 10 mins followed by enzyme addition and measured after 5 mins
[3] = molecular target: T1, Mushroom tyrosinase (Agaricus bisporus); experiment: Noncompetitive inhibition of diphenolase activity of mushroom tyrosinase assessed as decrease in Vmax with constant Km at 2 to 8 uM using 0.6 to 5 mM L-dopa as substrate by Lineweaver-Burk double reciprocal plot analysis; conditions: dose microM 2-8
HeLa = experiment: Cytotoxicity against human HeLa cells assessed as cell viability at 4 to 10 uM measured after 48 hrs by MTT assay; assay type: cell-based; conditions: dose 4-10 µM
In short: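 HeLa grown in DMEM with 10% FBS, 2 mM L-glutamine, penicillin/streptomycin, 37 °C, 5% CO2; seeded at 3 × 10^4/mL. Exposed 48 h to compound (4–100 µM in DMSO, DMSO-only control), then MTT (0.5 mg/mL final) 3 h at 37 °C, lysed in DMSO, OD 560 nm; mean ± SD of triplicates.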

Compound	IC50 (Mushroom tyrosinase)	also measured
Cc1c(C)c2c(c(C)c1O)CCC(C)(C(=O)O)O2 (stereo not drawn) [TROLOX]		EC50 [1]: 13 µM
O=C(CCN1CCC(Cc2ccccc2)CC1)N1CCN(c2ccc(O)cc2)CC1	4.03 µM	
O=C(CCN1CCC(Cc2ccccc2)CC1)N1CCN(c2ccccc2)CC1	57.5 µM	
O=C(CN1CCC(Cc2ccccc2)CC1)N1CCN(c2ccccc2)CC1	80.86 µM	
O=C(CCN1CCC(Cc2ccc(F)cc2)CC1)N1CCN(c2ccc(O)cc2)CC1	6.06 µM	
O=C(CN1CCC(Cc2ccccc2)CC1)N1CCN(c2ccc(O)cc2)CC1	3.8 µM	Ratio IC50 [2]: 5; inhibition [3]: Active; EC50 [1]: 18.1 µM; Activity (HeLa): Non-Toxic
O=C(CN1CCC(Cc2ccc(F)cc2)CC1)N1CCN(c2ccc(O)cc2)CC1	4.49 µM	
O=C(CCN1CCC(Cc2ccc(F)cc2)CC1)N1CCN(c2ccccc2)CC1	23.36 µM	
O=C(CN1CCC(Cc2ccc(F)cc2)CC1)N1CCN(c2ccccc2)CC1	9.6 µM	
